≈ marks a conversion by molar mass, not a printed value. Calls of active or inactive are those of the source. The rule behind the calls is not given here.
Assays:
Staphylococcus aureus [1] = test: Antibacterial activity against methicillin-resistant Staphylococcus aureus MW2 after 24 hrs by two-fold broth microdilution method; type: functional; conditions: MW2, 24 h
Method in brief: (§1)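 Read-out is the minimum inhibitory concentration against MRSA strain MW2, expressed in μg/mL.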

[2] = Cytotoxicity against human HKC8 cells after 24 hrs by WST1 assay; type: cell-based; conditions: HKC8, 24 h
Method in brief: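 Human HKC-8 cells were exposed to compound, and cytotoxicity was reported as IC₅₀ in μg/mL.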

[3] = Selectivity index, ratio of IC50 for human HKC8 cells to MIC for methicillin-resistant Staphylococcus aureus MW2; type: toxicity; conditions: read-out: Selectivity Index
Method in brief: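 Ratio of the cytotoxic IC50 in human HKC-8 kidney cells to the MIC against MRSA MW2. Both values are in μg/mL and were measured in this work.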

dsDNA [4] = test: Binding affinity to Dst double stranded DNA (unknown origin) at DNA to compound ratio of 1:2.5 to 1:10 after 20 mins by ESI-MS analysis; type: nucleic-acid assay
[5] = Inhibition of RNA transcription in cell-free system; type: functional
DNA = test: Binding affinity to ER04 single stranded DNA (unknown origin) at DNA to compound ratio of 1:2.5 to 1:10 after 20 mins by ESI-MS analysis; type: nucleic-acid assay
dsDNA [6] = test: Binding affinity to D2 double stranded DNA (unknown origin) at DNA to compound ratio of 1:2.5 to 1:10 after 20 mins by ESI-MS analysis; type: nucleic-acid assay
Quadruplex DNA [7] = test: Binding affinity to ER03 quadruplex DNA (unknown origin) at DNA to compound ratio of 1:2.5 to 1:10 after 20 mins by ESI-MS analysis; type: nucleic-acid assay
[8] = Inhibition of DNA replication in cell-free system at >160 uM using 5'-flap-primed M13 ssDNA template/dNTP pretreated for 5 mins followed by DNA addition and measured after 20 mins by helicase-independent polymerase3 primer extension-strand displacement rolling circle assay; type: functional
Method in brief: (§2)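 The cell-free bacterial replication system holds all enzymes, ancillary proteins, nucleotide precursors and DNA template needed to duplicate circular bacterial DNA. Covalent reaction with any component would read out as loss of replication.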

[9] = Inhibition of DNA replication in cell-free system at <640 uM using 5'-flap-dsDNA template/dNTP after 20 mins by helicase-dependent leading strand rolling circle replication assay; type: functional; method in brief: as §2
Staphylococcus aureus [10] = test: Antibacterial activity against methicillin-resistant Staphylococcus aureus MW2; type: functional; method in brief: as §1
dsDNA [11] = test: Binding affinity to Rt1 double stranded DNA (unknown origin) at DNA to compound ratio of 1:2.5 to 1:10 after 20 mins by ESI-MS analysis; type: nucleic-acid assay
[12] = Binding affinity to RNA oligonucleotide (unknown origin)
Method in brief: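 RNA oligonucleotides were incubated with compound, and adduct formation was examined by ESI mass spectrometry.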

Quadruplex DNA [13] = test: Binding affinity to G5 quadruplex DNA (unknown origin) at DNA to compound ratio of 1:2.5 to 1:10 after 20 mins by ESI-MS analysis; type: nucleic-acid assay

| SMILES | MIC (Staphylococcus aureus [1]) [µg/mL] | IC50 [2] [µg/mL] | selectivity ratio [3] | also measured |
| --- | --- | --- | --- | --- |
| CCCSC(=S)c1c(C)nn(-c2ccc(Cl)cc2)c1O | 2 to 4 (≈ 6.12 to 12.2 µM) | – | – | – |
| CCCSC(=S)c1c(-c2ccc(C#N)cc2)nn(-c2ccccc2)c1O | 2 (≈ 5.27 µM) | – | – | – |
| CSC(=S)c1c(C)nn(-c2ccccc2)c1O | 16 (≈ 60.5 µM) | 16 (≈ 60.5 µM) | 1 | – |
| CCCSC(=S)c1c(C)nn(-c2ccc(Br)cc2)c1O | 1 to 2 (≈ 2.69 to 5.39 µM) | – | – | – |
| CCCSC(=S)c1c(C)nn(-c2ccccc2)c1O | 4 (≈ 13.7 µM) | 4 (≈ 13.7 µM) | 1 | Activity (dsDNA [4]): inactive; inhibition [5]: inactive; Activity (DNA): inactive; Activity (dsDNA [6]): inactive; Activity (Quadruplex DNA [7]): inactive; inhibition [8]: Active; inhibition [9]: inactive; MIC (Staphylococcus aureus [10]): 4 µg/mL (≈ 13.7 µM); Activity (dsDNA [11]): inactive; Activity [12]: inactive; Activity (Quadruplex DNA [13]): inactive |
| CCCOC(=O)c1c(C)nn(-c2ccccc2)c1O | > 64 | – | – | – |
| CCCCSC(=S)c1c(C)nn(-c2ccccc2)c1O | 2 to 4 (≈ 6.53 to 13.1 µM) | 4 (≈ 13.1 µM) | 1 to 2 | – |
| CCCNC(=S)c1c(C)nn(-c2ccccc2)c1O | > 64 | – | – | – |
| C=CCSC(=S)c1c(C)nn(-c2ccccc2)c1O | 4 to 8 (≈ 13.8 to 27.5 µM) | 16 to 32 (≈ 55.1 to 110 µM) | 2 to 4 | – |
| CCCSC(=S)c1c(-c2ccc(OC)cc2)nn(-c2ccccc2)c1O | 2 (≈ 5.2 µM) | 8 (≈ 20.8 µM) | 4 | – |
| CCCSC(=S)c1c(C)nn(-c2ccc(F)cc2)c1O | 2 to 4 (≈ 6.44 to 12.9 µM) | – | – | – |
| CCCSC(=S)c1c(-c2ccc(Br)cc2)nn(-c2ccccc2)c1O | 0.5 (≈ 1.15 µM) | – | – | – |
| CSC(SC)=C1C(=O)N(c2ccccc2)N=C1C | > 64 | – | – | – |
| CCCNC(=O)c1c(C)nn(-c2ccccc2)c1O | > 64 | – | – | – |
| CCCSC(=S)c1c(C)nn(-c2ccc([N+](=O)[O-])cc2)c1O | 0.5 to 1 (≈ 1.48 to 2.96 µM) | 0.5 to 1 (≈ 1.48 to 2.96 µM) | 1 | – |
| CCCSC(=S)c1c(-c2ccc(F)cc2)nn(-c2ccccc2)c1O | 1 (≈ 2.68 µM) | 4 (≈ 10.7 µM) | 4 | – |
| CCCSC(=S)c1c(-c2ccc([N+](=O)[O-])cc2)nn(-c2ccccc2)c1O | 1 (≈ 2.5 µM) | 0.5 (≈ 1.25 µM) | 0.5 | – |
| CCCSC(=S)c1c(C)nn(-c2ccc(C#N)cc2)c1O | 2 (≈ 6.3 µM) | – | – | – |
| CCCSC(=S)c1c(C)nn(-c2ccc(OC)cc2)c1O | 8 (≈ 24.8 µM) | – | – | – |
| CCCSC(=S)c1c(C)nn(-c2ccc(C)cc2)c1O | 4 (≈ 13.1 µM) | – | – | – |
| CCCSC(=S)c1c(-c2ccc(Cl)cc2)nn(-c2ccccc2)c1O | 0.5 to 1 (≈ 1.29 to 2.57 µM) | 4 (≈ 10.3 µM) | 4 to 8 | – |
| CCCSC(=S)c1c(-c2ccc(C)cc2)nn(-c2ccccc2)c1O | 1 to 2 (≈ 2.71 to 5.43 µM) | 8 (≈ 21.7 µM) | 4 to 8 | – |
| CCCSC(=S)c1c(-c2ccccc2)nn(-c2ccccc2)c1O | 2 (≈ 5.64 µM) | 32 (≈ 90.3 µM) | 16 | – |
| Cc1nn(-c2ccccc2)c(O)c1C(=S)SCc1ccccc1 | 2 to 4 (≈ 5.87 to 11.7 µM) | 32 (≈ 94 µM) | 8 to 16 | – |
| Cc1nn(-c2ccccc2)c(O)c1C(=S)Sc1cccnc1 | 16 to 32 (≈ 48.9 to 97.7 µM) | – | – | – |
| CCSC(=S)c1c(C)nn(-c2ccccc2)c1O | 8 (≈ 28.7 µM) | 8 (≈ 28.7 µM) | 1 | – |
| CCCSC(=S)c1c(-c2ccc(C(F)(F)F)cc2)nn(-c2ccccc2)c1O | 32 to 64 (≈ 75.7 to 151 µM) | – | – | – |
